The full list was thinned out, with hits kept by preference.
Xi reactivation = activators of X-chromosome reactivation in mouse fibroblasts; actives 0.055% (n = 360,000); activation, % at 7.58 µM; XiGFP mouse fibroblasts, % GFP-positive cells imaging, 3 d; cells co-treated with 5-aza-dC sensitizer; scaled so ellipticine positive control = 100%;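 active = mean normalized replicate activation at least 10% and every replicate at or above 10%; inconclusive = only one of the two criteria met; inactive = mean below 10% and not all replicates reach 10%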
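System: 68-5-11 XiGFP fibroblast line | Buffer or medium: DMEM containing 5-aza-dC | Compound: Single point | Times: Compounds 3 days, fix/stain 15 min at room temperature | Benchmarks: Positive control ellipticine, 6 µM final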
ABCB6 inh 2 = human ABCB6 transporter inhibition; Q9NP58; K562-ABCB6 porphyrin accumulation, flow cytometry, 1 h; hits give low values; fluorescence ratio to DMSO, % at 10 µM; actives 0.19% (n = 360,000); AID 602162;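 active = fluorescence ratio to DMSO below 75%, the collection mean minus 3 SD; inconclusive = too few cells collected in the well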;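 note: signal is porphyrin accumulated inside mitochondria; lower ratio means ABCB6 inhibition with less porphyrin fluorescence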
Target sequence (Q9NP58 whole entry, looked up): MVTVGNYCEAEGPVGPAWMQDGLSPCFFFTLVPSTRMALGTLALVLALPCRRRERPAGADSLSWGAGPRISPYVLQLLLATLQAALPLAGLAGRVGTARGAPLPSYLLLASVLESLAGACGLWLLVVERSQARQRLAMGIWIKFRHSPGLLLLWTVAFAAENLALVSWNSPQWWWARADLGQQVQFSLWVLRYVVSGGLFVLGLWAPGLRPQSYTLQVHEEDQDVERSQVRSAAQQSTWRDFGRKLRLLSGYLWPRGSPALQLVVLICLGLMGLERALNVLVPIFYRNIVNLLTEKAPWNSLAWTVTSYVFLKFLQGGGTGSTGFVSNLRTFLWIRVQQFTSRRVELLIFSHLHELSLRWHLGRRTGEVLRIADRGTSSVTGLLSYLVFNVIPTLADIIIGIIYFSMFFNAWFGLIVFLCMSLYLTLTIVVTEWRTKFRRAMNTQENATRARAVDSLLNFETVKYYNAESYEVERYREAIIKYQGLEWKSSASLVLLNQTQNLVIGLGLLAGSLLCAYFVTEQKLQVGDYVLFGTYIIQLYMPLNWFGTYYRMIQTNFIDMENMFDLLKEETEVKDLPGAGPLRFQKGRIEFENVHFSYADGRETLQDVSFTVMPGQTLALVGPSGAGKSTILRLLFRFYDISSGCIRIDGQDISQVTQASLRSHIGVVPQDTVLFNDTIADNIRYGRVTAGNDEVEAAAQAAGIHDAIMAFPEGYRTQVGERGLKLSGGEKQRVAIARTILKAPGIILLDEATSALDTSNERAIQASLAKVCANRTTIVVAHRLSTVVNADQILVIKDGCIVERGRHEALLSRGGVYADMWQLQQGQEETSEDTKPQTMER
Myeloid diff MLP = compounds promoting myeloid differentiation. ER-HoxA9 myeloid progenitors, lysozyme-GFP differentiation, flow cytometry. calls only at 10 µM. actives 1% (n = 360,000);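 active = normalized GFP-positive differentiation at or above the plate's own cutoff, the solvent-only control mean plus 3 SD; inconclusive = no clear call, values can overlap the other calls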;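 note: cells exposed to compound for four days before flow analysis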
Calls only; i = inactive; ? = inconclusive; nt = no result given; + = active, no number.

SMILES | Xi reactivation | ABCB6 inh 2 | Myeloid diff MLP
Cc1ccc(C)c(N2CCN(C(=O)c3ccc(CSc4nc5ccncc5[nH]4)cc3)CC2)c1 | i | i | +
Cc1cc(C)cc(OCC(=O)NN2Cc3ccccc3C2=N)c1 | nt | i | i
COc1ccc2c3c(n(C)c2c1)[C@@H](CO)N(C(C)=O)CC31CN(C(=O)c2ccccc2)C1 | i | nt | nt
CC=Cc1ccc2n(c1=O)C[C@@H]1[C@@H](CO)[C@H](C(=O)NCCC)[C@H]2N1Cc1cccnc1 (mixture of isomers) | i | nt | nt
Cc1ccc(-c2nc(SCC(=O)NCC3CCCO3)c(-c3ccccc3)[nH]2)cc1 (stereo not given) | i | i | +
CN1CCN(Cc2nc(Cc3cccc(F)c3)no2)CC1c1ccccc1 (stereo not given) | i | i | i
Cc1cc(C)c(S(=O)(=O)N2CCCCC2CCNC(=O)C(=O)NC2CC2)c(C)c1 (stereo not given) | nt | i | +
CC(C)[C@H](NC(=O)N1CCn2c1nc1ccccc12)C(=O)N[C@H](Cc1ccccc1)C(=O)O | nt | i | i
COc1ccc(C2=Nn3c(nnc3C3CCCCC3)SC2)cc1OC | nt | i | +
C[C@H]1CN([C@@H](C)CO)C(=O)Cc2cc(NC(=O)Nc3ccc(C(F)(F)F)cc3)ccc2O[C@H]1CN(C)S(=O)(=O)c1ccccc1 | i | nt | nt
C[C@@H]1CCCCO[C@H](CN(C)C(=O)Nc2ccc3c(c2)OCO3)[C@H](C)CN([C@H](C)CO)C(=O)c2cc(NC(=O)Nc3ccc(F)cc3)ccc2O1 | i | nt | nt
O=[N+]([O-])c1ccc(NN=C(Oc2ccccc2)c2ccc([N+](=O)[O-])cc2)cc1 | i | i | +
COc1ccc(C2=CC(=O)C[C@H](c3ccc(Cl)cc3)C2)cc1 | i | i | i
C[C@H](C(=O)N(C)C[C@@H]1OCc2ccccc2-c2c(n(C)c3ccccc23)C(=O)N([C@H](C)CO)C[C@@H]1C)c1ccccc1 | i | nt | nt
Cc1oc(-c2ccc(Cl)cc2)nc1CN1CCCC(C(=O)NC2CC2)C1 (stereo not given) | i | i | i
CO[C@@H]1CN(C)C(=O)c2ccc(NC(=O)C3CC3)cc2OC[C@H](C)N(CCc2ccccc2)C[C@H]1C | i | nt | nt
Cc1noc(C)c1S(=O)(=O)Nc1ccc2c(c1)C(=O)N([C@@H](C)CO)C[C@@H](C)[C@@H](CN(C)C(=O)NC(C)C)OCCCC[C@H](C)O2 | i | nt | nt
Cc1nc(Nc2ccc(S(=O)(=O)N3CCCCC3C)cc2)c2nnn(Cc3ccccc3)c2n1 (stereo not given) | i | i | +
CCCC(=O)Nc1ccc2c(c1)OC[C@H](C)N(C(=O)c1cnccn1)C[C@H](C)[C@@H](OC)CN(C)C2=O | i | nt | nt
COc1ccc(OC)c(CCNC(=O)Cn2ccc3cc(S(=O)(=O)N4CCCC4)ccc32)c1 | i | i | i
O=C(C[C@@H]1C=C[C@H](NC(=O)c2ccccc2)[C@H](CO)O1)NCCc1ccncc1 | i | nt | nt
COc1ccccc1N1C(C)=CC(=C(C#N)c2nc3ccccc3s2)C=C1C | i | i | +
C[C@@H]1CCCCO[C@H](CN(C)C)[C@H](C)CN([C@@H](C)CO)C(=O)c2cc(NC(=O)C3CCCCC3)ccc2O1 | i | nt | nt
CCN(CC)C(=O)CSc1ncnc2sccc12 | i | i | i
Cc1noc(C)c1NC(=O)N(C)C[C@H]1Oc2c(NC(=O)NC(C)C)cccc2C(=O)N([C@@H](C)CO)C[C@@H]1C | i | nt | nt
SMILES | Xi reactivation | ABCB6 inh 2 | Myeloid diff MLP
CC(=O)Oc1ccc(C(=O)[C@H]2[C@H]3C(=O)N(c4ccc(C)cc4)C(=O)[C@H]3[C@@H]3C=CC=NN32)cc1 | i | i | +
Cc1ccc2nc(Cl)c(C3CC(c4ccco4)=NN3C(=O)CCCC(=O)O)cc2c1 (stereo not given) | i | i | i
COc1cccc(OCCNC(=O)CSc2ccc(C(F)(F)F)cc2[N+](=O)[O-])c1 | i | i | i
CCN(c1ccccc1)S(=O)(=O)c1ccc(N)c(OC)c1 | nt | i | i
C[C@@H]1CN([C@H](C)CO)C(=O)c2cc(NS(=O)(=O)c3ccc(F)cc3)ccc2O[C@@H]1CN(C)S(=O)(=O)c1cn(C)cn1 | i | nt | nt
CCc1cccc(CC)c1NC(=O)c1cccc(NC(=O)c2ccccc2)c1 | nt | i | +
O=C1C2CCCN2C(c2ccccc2)N1c1ccc(Cl)cc1 (stereo not given) | nt | i | +
Cc1noc(C)c1S(=O)(=O)Nc1ccc2c(c1)CC(=O)N([C@H](C)CO)C[C@@H](C)[C@@H](CN(C)C(=O)Nc1ccc(C(F)(F)F)cc1)O2 | i | nt | nt
Cc1ccc(/C=C/C(O)=C2/C(=O)N(C)C3(C)CC2c2ccccc2O3)cc1 (stereo not given) | nt | i | i
CN(C)C(=O)c1ccc(-c2ccc([C@@H]3[C@@H](CO)N4C(=O)CN(C(=O)C5CCC5)C[C@H]34)cc2)cc1 | i | nt | nt
O=C(Nc1ccc2c3c(cccc13)CC2)c1cccc([N+](=O)[O-])c1 | i | i | i
Cc1cc(C)c(NC(=O)C2CCCN2CCO)c(C)c1 (stereo not given) | nt | i | +
CN1C(=O)N(S(=O)(=O)c2ccc(F)c(F)c2F)C(=O)C1(C)C | nt | i | +
CCN1C(=O)N[C@@H](CCc2ccccc2)[C@@H](C(=O)OC)[C@H]1C | i | i | +
O=C(Nc1ccccc1C(=O)Nc1ccccc1C(=O)O)c1ccccc1 | i | i | i
C[C@H](NC(=O)C[C@@H]1CC[C@H](NC(=O)c2cccnc2)[C@H](CO)O1)c1ccccc1 | i | nt | nt
Cc1ccc(N/C(N)=N/c2nc(CSc3nnc(N)s3)cc(=O)[nH]2)cc1 | i | i | i
C[C@@H]1C=C(C(=O)N2CCN(C)CC2)O[C@H](OCc2ccc(CO)cc2)C1 | i | i | i
Nc1c(C(=O)C2CC2)sc2nc(-c3cccs3)cc(C(F)(F)F)c12 | nt | i | +
COc1ccccc1N1CCN(C(=O)c2ccc(Cl)c(S(=O)(=O)NCc3ccco3)c2)CC1 | nt | i | +
COc1ccccc1-c1cn(CC[C@@H]2CC[C@H](NC(=O)c3ccccc3F)[C@@H](CO)O2)nn1 | i | nt | nt
C[C@@H]1CN([C@@H](C)CO)S(=O)(=O)c2ccc(C#CC3CC3)cc2O[C@H]1CN(C)Cc1cncnc1 | i | nt | nt
COc1ccccc1CN1C[C@@H](C)[C@H](OC)CN(C)C(=O)c2ccc(NC(=O)Nc3ccccc3OC)cc2OC[C@H]1C | i | nt | nt
Cc1cc2ccccc2n2c(SCC(=O)Nc3ccc(S(=O)(=O)N4CCCCC4)cc3)nnc12 | i | i | i
S=c1[nH]nc(C2CCCCC2)n1/N=C/C(Cl)=C\c1ccccc1 | i | i | +
SMILES | Xi reactivation | ABCB6 inh 2 | Myeloid diff MLP
CC(C)C(=O)NC(=S)/C=C1/N(C)c2ccccc2C1(C)C | i | i | +
Cn1c(=O)oc2cc(S(=O)(=O)NCC3CCCO3)ccc21 (stereo not given) | nt | i | +
COc1ccc(NC(=O)Nc2ccc3c(c2)C(=O)N([C@H](C)CO)C[C@H](C)[C@@H](CN(C)C(=O)Nc2ccc(OC)cc2)OCCCC[C@@H](C)O3)cc1 | i | nt | nt
C[C@H]1CN([C@@H](C)CO)C(=O)CCCn2cc(nn2)CO[C@@H]1CN(C)Cc1ccc2c(c1)OCCO2 | i | nt | nt
CCCCNc1c(-c2ccc(OC)c(SC(C)CC)c2)nc2cnccn12 (stereo not given) | i | i | i
COc1ccc(-c2nnn(CC(=O)N(Cc3cccs3)C(C)C(=O)NC3CCCC3)n2)cc1OC (stereo not given) | nt | i | +
CN(C)C(=O)c1cn(-c2ccccc2)nc1-c1cc2ccccc2oc1=O | i | i | i
CN(C)C(=O)C[C@@H]1C[C@H]2c3cc(NC(=O)NC4CCCCC4)ccc3O[C@H]2[C@H](CO)O1 | i | nt | nt
Cc1ccc2[nH]c(C(=O)NN=C3CCCCC3)c(-c3ccccc3)c2c1 | i | i | +
O=c1c(=NNc2ccccc2Cl)c(=O)c2ccccc12 | nt | i | i

Screening results: PubChem, several laboratories
